Legend:
[1] = target: T1, Amine oxidase [flavin-containing] B (Homo sapiens, UniProt P27338); test: Non-competitive inhibition of recombinant human MAO-B expressed in baculovirus infected BTI insect cells using varying levels of tyramine as substrate pretreated for 30 mins followed by substrate addition measured for 30 mins by Line-weaver burk plot method
T1 sequence (P27338 whole entry): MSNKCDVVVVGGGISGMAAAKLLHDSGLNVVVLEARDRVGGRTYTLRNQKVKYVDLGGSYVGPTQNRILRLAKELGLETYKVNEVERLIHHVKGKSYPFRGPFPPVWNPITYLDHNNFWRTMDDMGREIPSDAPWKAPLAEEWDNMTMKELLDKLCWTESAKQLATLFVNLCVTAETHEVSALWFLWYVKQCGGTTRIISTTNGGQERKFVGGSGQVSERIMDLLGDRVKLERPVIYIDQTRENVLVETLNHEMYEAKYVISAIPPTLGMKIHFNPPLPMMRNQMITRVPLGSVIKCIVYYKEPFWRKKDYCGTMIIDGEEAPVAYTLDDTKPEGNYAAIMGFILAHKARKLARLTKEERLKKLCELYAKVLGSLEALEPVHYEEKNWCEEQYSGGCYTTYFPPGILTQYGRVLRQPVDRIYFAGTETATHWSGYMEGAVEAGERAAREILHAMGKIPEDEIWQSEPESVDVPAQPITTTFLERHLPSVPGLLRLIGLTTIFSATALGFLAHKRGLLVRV
Summary of the method: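 hMAO-B preincubated 30 min at 37°C with inhibitor at five concentrations. Working solution with tyramine at 20, 10, 5, 2.5, 1.25 and 0.625 µM then added, and fluorescence (Ex/Em 535/587 nm) followed for 30 min alongside an inhibitor-free run; quadruplicate. Inhibition type from Lineweaver-Burk plots; Ki from x-intercept of Vmax replotted against inhibitor concentration.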

[2] = tested on: Salmonella typhimurium; test: Genotoxicity in Salmonella typhimurium TA100 assessed as increase in number of revertants at 5 mg/ml in presence of aroclor-1254-induced Sprague-Dawley rat liver microsomal S9 fraction by Ames-MPF assay relative to baseline; assay type: toxicity; details: salmonella enterica subsp. enterica serovar typhimurium, microsomes
Summary of the method: (§1)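 AmesMPF 98/100 fluctuation format with S. typhimurium TA98 (frameshift) and TA100 (base-pair substitution), run with and without S9. Compounds were made up in DMSO at 0.156–5 mg/mL, six levels; solvent control was 4% DMSO. With S9, positive controls were 2-aminoanthracene at 1 µg/mL (TA98) and 2.5 µg/mL (TA100). Wells turned yellow by pH drop were scored positive. Fold over baseline is mean positive wells divided by (zero-dose mean + 1 SD). Student's t-test, p<0.05.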

[3] = tested on: Salmonella typhimurium; test: Genotoxicity in Salmonella typhimurium TA98 assessed as increase in number of revertants at 0.625 mg/ml in presence of aroclor-1254-induced Sprague-Dawley rat liver microsomal S9 fraction by Ames-MPF assay relative to baseline; assay type: toxicity; details: salmonella enterica subsp. enterica serovar typhimurium, microsomes; summary of the method: as §1
[4] = tested on: Salmonella typhimurium; test: Genotoxicity in Salmonella typhimurium TA100 assessed as increase in number of revertants at 0.156 mg/ml in presence of aroclor-1254-induced Sprague-Dawley rat liver microsomal S9 fraction by Ames-MPF assay relative to baseline; assay type: toxicity; details: salmonella enterica subsp. enterica serovar typhimurium, microsomes; summary of the method: as §1
[5] = tested on: Salmonella typhimurium; test: Genotoxicity in Salmonella typhimurium TA98 assessed as increase in number of revertants at 5 mg/ml in absence of aroclor-1254-induced Sprague-Dawley rat liver microsomal S9 fraction by Ames-MPF assay relative to baseline; assay type: toxicity; details: salmonella enterica subsp. enterica serovar typhimurium, microsomes; summary of the method: as §1
[6] = tested on: Salmonella typhimurium; test: Genotoxicity in Salmonella typhimurium TA98 assessed as increase in number of revertants at 1.25 mg/ml in absence of aroclor-1254-induced Sprague-Dawley rat liver microsomal S9 fraction by Ames-MPF assay relative to baseline; assay type: toxicity; details: salmonella enterica subsp. enterica serovar typhimurium, microsomes; summary of the method: as §1
[7] = tested on: Salmonella typhimurium; test: Genotoxicity in Salmonella typhimurium TA98 assessed as increase in number of revertants at 0.156 mg/ml in absence of aroclor-1254-induced Sprague-Dawley rat liver microsomal S9 fraction by Ames-MPF assay relative to baseline; assay type: toxicity; details: salmonella enterica subsp. enterica serovar typhimurium, microsomes; summary of the method: as §1
[8] = tested on: Salmonella typhimurium; test: Genotoxicity in Salmonella typhimurium TA98 assessed as increase in number of revertants at 0.625 mg/ml in absence of aroclor-1254-induced Sprague-Dawley rat liver microsomal S9 fraction by Ames-MPF assay relative to baseline; assay type: toxicity; details: salmonella enterica subsp. enterica serovar typhimurium, microsomes; summary of the method: as §1
[9] = tested on: Salmonella typhimurium; test: Genotoxicity in Salmonella typhimurium TA100 assessed as increase in number of revertants at 1.25 mg/ml in absence of aroclor-1254-induced Sprague-Dawley rat liver microsomal S9 fraction by Ames-MPF assay relative to baseline; assay type: toxicity; details: salmonella enterica subsp. enterica serovar typhimurium, microsomes; summary of the method: as §1
[10] = tested on: Salmonella typhimurium; test: Genotoxicity in Salmonella typhimurium TA100 assessed as increase in number of revertants at 5 mg/ml in absence of aroclor-1254-induced Sprague-Dawley rat liver microsomal S9 fraction by Ames-MPF assay relative to baseline; assay type: toxicity; details: salmonella enterica subsp. enterica serovar typhimurium, microsomes; summary of the method: as §1
[11] = tested on: Salmonella typhimurium; test: Genotoxicity in Salmonella typhimurium TA98 assessed as increase in number of revertants at 0.3125 mg/ml in absence of aroclor-1254-induced Sprague-Dawley rat liver microsomal S9 fraction by Ames-MPF assay relative to baseline; assay type: toxicity; details: salmonella enterica subsp. enterica serovar typhimurium, microsomes; summary of the method: as §1
[12] = tested on: Salmonella typhimurium; test: Genotoxicity in Salmonella typhimurium TA100 assessed as increase in number of revertants at 0.625 mg/ml in presence of aroclor-1254-induced Sprague-Dawley rat liver microsomal S9 fraction by Ames-MPF assay relative to baseline; assay type: toxicity; details: salmonella enterica subsp. enterica serovar typhimurium, microsomes; summary of the method: as §1
[13] = tested on: Salmonella typhimurium; test: Genotoxicity in Salmonella typhimurium TA98 assessed as increase in number of revertants at 2.5 mg/ml in absence of aroclor-1254-induced Sprague-Dawley rat liver microsomal S9 fraction by Ames-MPF assay relative to baseline; assay type: toxicity; details: salmonella enterica subsp. enterica serovar typhimurium, microsomes; summary of the method: as §1
[14] = tested on: Salmonella typhimurium; test: Genotoxicity in Salmonella typhimurium TA100 assessed as increase in number of revertants at 0.3125 mg/ml in absence of aroclor-1254-induced Sprague-Dawley rat liver microsomal S9 fraction by Ames-MPF assay relative to baseline; assay type: toxicity; details: salmonella enterica subsp. enterica serovar typhimurium, microsomes; summary of the method: as §1

Ki [1] [nM]	SMILES	fold change (FC) [2]	fold change (FC) [3]	fold change (FC) [4]	fold change (FC) [5]	fold change (FC) [6]	fold change (FC) [7]	fold change (FC) [8]	fold change (FC) [9]	fold change (FC) [10]	fold change (FC) [11]	fold change (FC) [12]	fold change (FC) [13]	fold change (FC) [14]
150 to 151	C#CCn1c(-c2ccc(C(=O)N/N=C/c3cccnc3)cc2)nc2ccccc21	0.07	0.35	0.53	0.46	0.68	1.03	0.51	0.64	0.89	0.74	0.27	0.4	0.99
	C#CCn1c(-c2ccc(C(=O)N/N=C/c3ccc(F)cc3)cc2)nc2ccccc21	1.94	2.01	0.79	0.34	0.28	0.68	0.23	0.59	1.63	0.46	1.15	0.28	0.79

From ChEMBL document CHEMBL4038273, “MAO enzymes inhibitory activity of new benzimidazole derivatives including hydrazone and propargyl side chains” (Eur J Med Chem, 2017)
